Activity calls are given as the source filed them. The rule behind the calls is not given here.
Tests used:
Caco-2 [1] = assay: Induction of apoptosis in human Caco2 cells assessed as late apoptotic cells at 0.5 uM after 24 hrs by Annexin V/propidium iodide staining-based flow cytometric analysis (reference value: 2.20 +/- 0.77%); assay type: functional
Caco-2 [2] = assay: Induction of apoptosis in human Caco2 cells assessed as necrotic cells at 0.05 uM after 24 hrs by Annexin V/propidium iodide staining-based flow cytometric analysis (reference value: 0.41 +/- 0.02%); assay type: functional
Caco-2 [3] = assay: Induction of apoptosis in human Caco2 cells assessed as early apoptotic cells at 0.5 uM after 24 hrs by Annexin V/propidium iodide staining-based flow cytometric analysis (reference value: 0.72 +/- 0.03%); assay type: functional
Caco-2 [4] = assay: Induction of apoptosis in human Caco2 cells assessed as necrotic cells at 0.5 uM after 48 hrs by Annexin V/propidium iodide staining-based flow cytometric analysis (reference value: 0.41 +/- 0.02%); assay type: functional
Jurkat = assay: Cytotoxicity against human Jurkat cells after 24 hrs by MTT assay; assay type: functional, cell-based
Procedure, shortened: (§1)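 Cells seeded at 25000 per well and held 24 h at 37 °C in 5% CO2. Medium was then renewed and compounds added at increasing concentrations (DMSO 0.1%, or water for topotecan) for 24 h. MTT solution (5 mg/mL) was added for 3 h at 37 °C, then absorbance read at 570 nm, corrected at 630 nm. IC50 in µM.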

Homo sapiens = organism: Homo sapiens; assay: Activity at Pgp transporter (unknown origin)
[5] = Permeability from apical to basolateral side in human Caco2 cells at 5 to 50 uM after 15 to 90 mins by HPLC analysis; assay type: ADME, cell-based; conditions: caco-2, 50 µM
Procedure, shortened: (§2)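 Caco-2 monolayers grown 19-22 days on polycarbonate transwell inserts (4.2 cm², 0.4 µm pore) at 37 °C, 5% CO2; TEER checked before and after each run. Compound added to donor side at 37 °C, 50 rpm. Receiver sampled at 15, 30, 60 and 90 min; donor sampled at start and end. HPLC analysis. Sodium azide, when used, placed on both sides. Three independent experiments.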

Caco-2 [6] = assay: Induction of apoptosis in human Caco2 cells assessed as vital cells at 0.05 uM after 48 hrs by Annexin V/propidium iodide staining-based flow cytometric analysis (reference value: 96.67 +/- 1.02%); assay type: functional
[7] = Cytotoxicity against human Caco2 cells after 24 hrs by MTT assay; assay type: functional, cell-based; conditions: Caco-2, 24 h
Caco-2 [8] = assay: Induction of apoptosis in human Caco2 cells assessed as necrotic cells at 0.5 uM after 24 hrs by Annexin V/propidium iodide staining-based flow cytometric analysis (reference value: 0.41 +/- 0.02%); assay type: functional
A-375 [9] = assay: Induction of apoptosis in human A375 cells assessed as inhibition of DNA synthesis at 0.8 to 1.6 uM after 24 hrs by BrdU staining-based ELISA; assay type: functional, cell-based
Procedure, shortened: (§3)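 BrdU colorimetric cell proliferation ELISA. Cells seeded at 25,000 per well, compounds added 24 h after seeding and incubated 24 h. Cells fixed and the immunoassay run per kit. Absorbance read at 370-492 nm over 3 intervals of 5 min; absorbance difference proportional to BrdU incorporation. Mean of three separate experiments in triplicate, compared with untreated control.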

Caco-2 [10] = assay: Induction of apoptosis in human Caco2 cells assessed as late apoptotic cells at 0.05 uM after 24 hrs by Annexin V/propidium iodide staining-based flow cytometric analysis (reference value: 2.20 +/- 0.77%); assay type: functional
Caco-2 [11] = assay: Induction of apoptosis in human Caco2 cells assessed as early apoptotic cells at 0.05 uM after 24 hrs by Annexin V/propidium iodide staining-based flow cytometric analysis (reference value: 0.72 +/- 0.03%); assay type: functional
Caco-2 [12] = assay: Induction of apoptosis in human Caco2 cells assessed as vital cells at 0.5 uM after 48 hrs by Annexin V/propidium iodide staining-based flow cytometric analysis (reference value: 96.67 +/- 1.02%); assay type: functional
MDA-MB-231 [13] = assay: Induction of apoptosis in human MDA-MB-231 cells assessed as p53 phosphorylation at Ser15 by Western blotting analysis; assay type: functional, cell-based
Procedure, shortened: (§4)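 Cells treated 24 h. About 10^6 cells lysed on ice 15 min in Hepes pH 7.4/Triton X-100 buffer with phosphatase and protease inhibitors, then spun 13,000 × g. 30 µg protein run on 12% SDS-PAGE and blotted to nitrocellulose. Primary anti-phospho-p53 (Ser15) and anti-p53 at 1:1000 for 2 h at room temperature, then HRP secondary and ECL densitometry. Results referred to untreated control.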

Caco-2 [14] = assay: Induction of apoptosis in human Caco2 cells assessed as early apoptotic cells at 0.5 uM after 48 hrs by Annexin V/propidium iodide staining-based flow cytometric analysis (reference value: 0.72 +/- 0.03%); assay type: functional
A-375 [15] = assay: Induction of apoptosis in human A375 cells assessed as p53 phosphorylation at Ser15 by Western blotting analysis; assay type: functional, cell-based; procedure, shortened: as §4
Caco-2 [16] = assay: Induction of apoptosis in human Caco2 cells assessed as necrotic cells at 0.05 uM after 48 hrs by Annexin V/propidium iodide staining-based flow cytometric analysis (reference value: 0.41 +/- 0.02%); assay type: functional
Caco-2 [17] = assay: Induction of apoptosis in human Caco2 cells assessed as early apoptotic cells at 0.05 uM after 48 hrs by Annexin V/propidium iodide staining-based flow cytometric analysis (reference value: 0.72 +/- 0.03%); assay type: functional
MDA-MB-231 [18] = assay: Cytotoxicity against human MDA-MB-231 cells after 24 hrs by MTT assay; assay type: functional, cell-based; conditions: MDA-MB-231, 24 h; procedure, shortened: as §1
HeLa [19] = assay: Induction of apoptosis in human HeLa cells assessed as p53 phosphorylation at Ser15 by Western blotting analysis; assay type: functional, cell-based; procedure, shortened: as §4
HeLa [20] = assay: Cytotoxicity against human HeLa cells after 24 hrs by MTT assay; assay type: functional, cell-based; procedure, shortened: as §1
Caco-2 [21] = assay: Induction of apoptosis in human Caco2 cells assessed as late apoptotic cells at 0.05 uM after 48 hrs by Annexin V/propidium iodide staining-based flow cytometric analysis (reference value: 2.20 +/- 0.77%); assay type: functional
[22] = Effective permeability from basolateral to apical side in human Caco2 cells at 50 uM after 15 to 90 mins by HPLC analysis in presence of sodium azide; assay type: ADME, cell-based; conditions: Caco-2, with sodium azide, read-out: Peff; procedure, shortened: as §2
MDA-MB-231 [23] = assay: Induction of apoptosis in human MDA-MB-231 cells assessed as inhibition of DNA synthesis at 0.8 to 1.6 uM after 24 hrs by BrdU staining-based ELISA; assay type: functional, cell-based; procedure, shortened: as §3
[24] = Effective permeability from apical to basolateral side in human Caco2 cells at 50 uM after 15 to 90 mins by HPLC analysis in presence of sodium azide; assay type: ADME, cell-based; conditions: Caco-2, with sodium azide, read-out: Peff; procedure, shortened: as §2
[25] = Effective permeability from apical to basolateral side in human Caco2 cells at 50 uM after 15 to 90 mins by HPLC analysis; assay type: ADME, cell-based; conditions: Caco-2, read-out: Peff; procedure, shortened: as §2
[26] = Permeability from basolateral to apical side in human Caco2 cells at 5 to 50 uM after 15 to 90 mins by HPLC analysis; assay type: ADME, cell-based; conditions: caco-2, 50 µM; procedure, shortened: as §2
HeLa [27] = assay: Induction of apoptosis in human HeLa cells assessed as inhibition of DNA synthesis at 0.8 to 1.6 uM after 24 hrs by BrdU staining-based ELISA; assay type: functional, cell-based; procedure, shortened: as §3
[28] = Effective permeability in Wistar rat small intestine at 50 uM measured after 5 mins in every 5 min interval up to 30 mins; assay type: ADME, tissue-based; conditions: not told, read-out: Peff
Procedure, shortened: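 In situ intestinal perfusion in male Wistar rats fasted 2 h with water allowed. Anaesthesia with diazepam (1.67 mg/kg), ketamine (50 mg/kg) and atropine (1 mg/kg); animals kept at 37 °C. Perfusate sampled every 5 min from 5 to 30 min; absorption rate constant and Peff derived.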

A-375 [29] = assay: Cytotoxicity against human A375 cells after 24 hrs by MTT assay; assay type: functional, cell-based; conditions: A-375, 24 h; procedure, shortened: as §1
Small intestine = assay: Effective permeability in Wistar rat small intestine assessed as absorption rate coefficient at 50 uM measured after 5 mins in every 5 min interval up to 30 mins; assay type: ADME, tissue-based
Procedure, shortened: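 Male Wistar rats fasted 2 h with water available, then anaesthetised with diazepam (1.67 mg/kg), ketamine (50 mg/kg) and atropine (1 mg/kg) and kept at 37°C on a heated surface. In situ intestinal perfusion. Perfusate sampled from 5 min at 5 min intervals up to 30 min. Absorption rate constant (Ka) and Peff derived.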

[30] = Effective permeability from basolateral to apical side in human Caco2 cells at 50 uM after 15 to 90 mins by HPLC analysis; assay type: ADME, cell-based; conditions: Caco-2, read-out: Peff; procedure, shortened: as §2
Caco-2 [31] = assay: Induction of apoptosis in human Caco2 cells assessed as vital cells at 0.05 uM after 24 hrs by Annexin V/propidium iodide staining-based flow cytometric analysis (reference value: 96.67 +/- 1.02%); assay type: functional
Caco-2 [32] = assay: Induction of apoptosis in human Caco2 cells assessed as late apoptotic cells at 0.5 uM after 48 hrs by Annexin V/propidium iodide staining-based flow cytometric analysis (reference value: 2.20 +/- 0.77%); assay type: functional
Caco-2 [33] = assay: Induction of apoptosis in human Caco2 cells assessed as vital cells at 0.5 uM after 24 hrs by Annexin V/propidium iodide staining-based flow cytometric analysis (reference value: 96.67 +/- 1.02%); assay type: functional
A-375 [34] = assay: Induction of apoptosis in human A375 cells assessed as inhibition of DNA synthesis after 24 hrs by BrdU staining-based ELISA; assay type: functional, cell-based
Procedure, shortened: (§5)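 Cells seeded at 25,000/well; compounds added 24 h after seeding at a range of concentrations and incubated 24 h. Cells fixed, then colorimetric BrdU-incorporation ELISA. Absorbance read at 370-492 nm over 3 intervals of 5 min. Mean of three separate experiments with triplicate samples.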

HeLa [35] = assay: Induction of apoptosis in human HeLa cells assessed as inhibition of DNA synthesis after 24 hrs by BrdU staining-based ELISA; assay type: functional, cell-based; procedure, shortened: as §5
MDA-MB-231 [36] = assay: Induction of apoptosis in human MDA-MB-231 cells assessed as inhibition of DNA synthesis after 24 hrs by BrdU staining-based ELISA; assay type: functional, cell-based; procedure, shortened: as §5

| Compound | Activity (Caco-2 [1]) [%] | Activity (Caco-2 [2]) [%] | Activity (Caco-2 [3]) [%] | Activity (Caco-2 [4]) [%] | IC50 (Jurkat) [nM] | permeability [5] | Activity (Caco-2 [6]) [%] | IC50 [7] [nM] | Activity (A-375 [9]) | Activity (MDA-MB-231 [13]) | Activity (A-375 [15]) | IC50 (MDA-MB-231 [18]) [nM] | Activity (HeLa [19]) | IC50 (HeLa [20]) [nM] | Activity (MDA-MB-231 [23]) | Papp A→B at 50 µM [25] [×10⁻⁶ cm/s] | Activity (HeLa [27]) | Papp at 5 min, 50 µM [28] [×10⁻⁶ cm/s] | IC50 (A-375 [29]) [nM] | Ka (Small intestine) [h⁻¹] | other results |
| --- | --- | --- | --- | --- | --- | --- | --- | --- | --- | --- | --- | --- | --- | --- | --- | --- | --- | --- | --- | --- | --- |
| CC[C@@]1(O)C(=O)OCc2c1cc1n(c2=O)Cc2cc3c4c(ccc3nc2-1)OCOC4 | 42.88 | 1.92 | 8.16 | 3.2 | 124 | permeable | 57 | 104 | Active | Active | Active | 476 | inactive | 345 | Active | 10 | Active | 93.8 | 186 | 3.78 | Activity (Homo sapiens): inactive; Activity (Caco-2 [8]): 1.18%; Activity (Caco-2 [10]): 24.72%; Activity (Caco-2 [11]): 11.8%; Activity (Caco-2 [12]): 37.04%; Activity (Caco-2 [14]): 3.68%; Activity (Caco-2 [16]): 5.9%; Activity (Caco-2 [17]): 3.56%; Activity (Caco-2 [21]): 33.54%; Papp B→A at 50 µM [22]: 9.73 ×10⁻⁶ cm/s; Papp A→B at 50 µM [24]: 8.05 ×10⁻⁶ cm/s; permeability [26]: permeable; Papp B→A at 50 µM [30]: 9.84 ×10⁻⁶ cm/s; Activity (Caco-2 [31]): 61.56%; Activity (Caco-2 [32]): 56.08%; Activity (Caco-2 [33]): 47.78% |
| CC[C@@]1(O)C(=O)OCc2c1cc1n(c2=O)Cc2cc3ccccc3nc2-1 [CAMPTOTHECIN] | 13.7 | 0.12 | 1.64 | 2.76 | 110 | permeable | 51.12 | 131 | Active | Active | Active | 342 | inactive | 420 | Active | 7.88 | Active | 74.8 | 187 | 3.02 | Activity (Caco-2 [8]): 3.04%; Activity (Caco-2 [10]): 1.4%; Activity (Caco-2 [11]): 15.22%; Activity (Caco-2 [12]): 36.98%; Activity (Caco-2 [14]): 4.1%; Activity (Caco-2 [16]): 4.32%; Activity (Caco-2 [17]): 3.18%; Activity (Caco-2 [21]): 41.38%; permeability [26]: permeable; Activity (Caco-2 [31]): 83.26%; Activity (Caco-2 [32]): 56.16%; Activity (Caco-2 [33]): 81.62% |
| COCCc1ccc(OCC(O)CNC(C)C)cc1 (centres undefined) [METOPROLOL] | – | – | – | – | – | – | – | – | – | – | – | – | – | – | – | 23 | – | 55.3 | – | 2.3 | – |
| CC[C@@]1(O)C(=O)OCc2c1cc1n(c2=O)Cc2cc3c([N+](=O)[O-])cccc3nc2-1 [RUBITECAN] | – | – | – | – | 128 | – | – | – | Active | Active | Active | 479 | inactive | 343 | Active | – | Active | – | 138 | – | inhibition (A-375 [34]): Dose-dependent effect; inhibition (HeLa [35]): Dose-dependent effect; inhibition (MDA-MB-231 [36]): Dose-dependent effect |

Source: ChEMBL document CHEMBL3351736, “A promising camptothecin derivative: Semisynthesis, antitumor activity and intestinal permeability” (Eur J Med Chem, 2014)
